The text below walks through data of ChEMBL document CHEMBL1140298, “Identification of borinic esters as inhibitors of bacterial cell growth and bacterial methyltransferases, CcrM and MenH” (2005).

Converted amounts (≈) assume the structure as drawn. The source made the active and inactive calls. The rule behind the calls is not given here.

As a reminder, the inhibition is the drop in the measured response relative to a control, in per cent.

For assay [1], the system named is Staphylococcus epidermidis. As to the kind of experiment: Antibacterial activity against Staphylococcus epidermidis ATCC 12228. The class given is functional. Put shortly: (§1)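 MIC determined following NCCLS guidelines.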
In a further assay the test system is Francisella tularensis. Briefly: Antibacterial activity against Francisella tularensis. Type of assay: functional. In a few lines:
(§2)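 MIC read-out, determined according to NCCLS guidelines.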

The test system of another assay is Enterococcus faecium. As to the kind of experiment: Antibacterial activity against Enterococcus faecium CT26. The class given is functional. In a few lines:
as §1

In assay [2] the test system is Mycobacterium tuberculosis. As to the kind of experiment: Antibacterial activity against Mycobacterium tuberculosis H37Rv. Type of assay: functional. In a few lines: as §2
In a further assay the test system is Bacillus anthracis. Briefly: Antibacterial activity against Bacillus anthracis. Type of assay: functional. In a few lines: as §2
The subject of assay [3] is Yersinia pseudotuberculosis. As to the kind of experiment: Antibacterial activity against Yersinia pseudotuberculosis ATCC 29833. The class given is functional. Put shortly: as §2
The test system of a further assay is Enterococcus faecalis. Briefly: Antibacterial activity against Enterococcus faecalis ATCC 29212. The class given is functional. Put shortly: as §1
The test system of the next assay is Moraxella catarrhalis. As to the kind of experiment: Antibacterial activity against Moraxella catarrhalis. Type of assay: functional. In a few lines: as §1
For the next assay, the system named is Bacillus subtilis. As to the kind of experiment: Antibacterial activity against Bacillus subtilis ATCC 23857. Type of assay: functional. Put shortly: as §1
For another assay, the system named is Staphylococcus aureus. As to the kind of experiment: Antibacterial activity against Staphylococcus aureus ATCC 29213. Type of assay: functional. In a few lines:
as §1

Another assay has as its system Haemophilus influenzae. Briefly: Antibacterial activity against Haemophilus influenzae ATCC 4976. The class given is functional. In a few lines:
as §1

Assay [4] concerns Caulobacter vibrioides. Briefly: Antibacterial activity against Caulobacter crescentus after 18 hrs. Type of assay: functional.
For assay [5], the system named is Caulobacter vibrioides. As to the kind of experiment: Inhibition of Caulobacter crescentus DNA methyltransferase CcrM assessed as transfer of [3H-Me] to DNA at 100 uM relative to control. Put shortly: (§3)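 Inhibitor at 100 uM; methyl transfer from [3H-Me]-AdoMet to DNA substrate measured, expressed as percent of activity without inhibitor.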
The next assay has as its system Escherichia coli. As to the kind of experiment: Inhibition of Escherichia coli DNA methyltransferase Dam assessed as transfer of [3H-Me] to DNA at 100 uM relative to control. Put shortly:
as §3

The target in assay [6] is T1, Demethylmenaquinone methyltransferase (Bacillus subtilis (strain 168)) (UniProt P31113).
T1 sequence (whole entry): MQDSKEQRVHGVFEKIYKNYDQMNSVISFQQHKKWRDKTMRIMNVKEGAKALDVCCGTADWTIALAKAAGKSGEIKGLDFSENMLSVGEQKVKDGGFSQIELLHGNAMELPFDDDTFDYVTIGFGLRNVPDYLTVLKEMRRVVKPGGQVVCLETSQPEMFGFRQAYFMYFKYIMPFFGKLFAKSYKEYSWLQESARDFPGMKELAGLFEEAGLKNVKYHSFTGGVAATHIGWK
Briefly: Inhibition of Bacillus subtilis MenH methyltransferase assessed as {3H-Me] to DNA at 100 uM relative control. In a few lines:
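Lysate of E. coli JM109 overexpressing B. subtilis MenH (IPTG 1 mM induction, sonicated) in 0.1 M Tris-HCl pH 8.0, 10 mM MgCl2, 10 mM DTT, 1 uM FPP, 1 uM 1,4-dihydroxy-2-naphthoic acid, 1 uM IPP, 20 uM AdoMet plus [3H]-AdoMet; inhibitor 100 uM final; 37 °C 1 h; acid-methanol quench, hexane/2-propanol extraction, scintillation counting; triplicate; % of no-inhibitor activity.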

For the molecule `C=CB(Oc1cccc2cccnc12)c1cccc(C#N)c1`, the MIC in [1] was 1 mg/L (≈ 3.52 µM); against Francisella tularensis it was 8 mg/L (≈ 28.2 µM); in the assay with Enterococcus faecium, 2 mg/L (≈ 7.04 µM); in [2] it was 0.62 mg/L (≈ 2.18 µM); against Bacillus anthracis it was 8 mg/L (≈ 28.2 µM); in [3], 32 mg/L (≈ 113 µM). Moreover, the MIC in the assay on Enterococcus faecalis is 8 mg/L (≈ 28.2 µM); in the assay with Moraxella catarrhalis, 2 mg/L (≈ 7.04 µM); against Bacillus subtilis, 4 mg/L (≈ 14.1 µM); in the assay on Staphylococcus aureus it was 1 mg/L (≈ 3.52 µM); in the assay with Haemophilus influenzae it was 2 mg/L (≈ 7.04 µM).
In the case of `Clc1ccc(B(Oc2ccc(Cl)c3cccnc23)c2ccc(Cl)cc2)cc1`, the MIC in [1] was found to be 0.25 mg/L (≈ 0.606 µM); in the assay with Caulobacter vibrioides [4] it was 2.6 mg/L (≈ 6.3 µM); against Francisella tularensis it was 0.01 mg/L (≈ 0.0242 µM); with Enterococcus faecium, 2 mg/L (≈ 4.85 µM); in [2], 0.62 mg/L (≈ 1.5 µM); against Bacillus anthracis, 5.3 mg/L (≈ 12.8 µM). Besides, the MIC in [3] was 8 mg/L (≈ 19.4 µM); against Enterococcus faecalis, 32 mg/L (≈ 77.6 µM); against Moraxella catarrhalis, ≤ 0.125 mg/L; in the assay with Bacillus subtilis, 32 mg/L (≈ 77.6 µM); against Staphylococcus aureus it was 0.5 mg/L (≈ 1.21 µM); against Haemophilus influenzae it was 0.25 mg/L (≈ 0.606 µM). Moreover, the result with Caulobacter vibrioides [5] was Active.
For the molecule `Clc1ccc(C(Oc2cccc3cccnc23)c2ccc(Cl)cc2)cc1`, the MIC in assay [1] is > 64 mg/L; against Enterococcus faecium it was > 64 mg/L; in assay [2], > 5 mg/L; in assay [3], > 64 mg/L; against Enterococcus faecalis, > 64 mg/L; with Bacillus subtilis it was > 64 mg/L. Besides, the MIC with Staphylococcus aureus and against Haemophilus influenzae was > 64 mg/L throughout. Besides, the outcome in the assay on Escherichia coli and with Caulobacter vibrioides [5] was inactive.
As to `Clc1cccc(B(Oc2cccc3cccnc23)c2cccc(Cl)c2)c1`, the MIC turned out to be 2 mg/L (≈ 5.29 µM) in assay [1]; 0.01 mg/L (≈ 0.0265 µM) in the assay with Francisella tularensis; 4 mg/L (≈ 10.6 µM) in the assay on Enterococcus faecium; 0.62 mg/L (≈ 1.64 µM) in [2]; 6.25 mg/L (≈ 16.5 µM) against Bacillus anthracis; 32 mg/L (≈ 84.6 µM) in assay [3]. The MIC against Enterococcus faecalis is 32 mg/L (≈ 84.6 µM); in the assay with Moraxella catarrhalis, 2 mg/L (≈ 5.29 µM); with Bacillus subtilis, 2 mg/L (≈ 5.29 µM); in the assay on Staphylococcus aureus it was 1 mg/L (≈ 2.65 µM); with Haemophilus influenzae, 8 mg/L (≈ 21.2 µM). The result in the assay on Caulobacter vibrioides [5] was Active.
On to `C=CB(Oc1cccc2cccnc12)c1ccccc1Cl`, for which the MIC in [1] stood at 1 mg/L (≈ 3.41 µM); against Francisella tularensis it was 16 mg/L (≈ 54.5 µM); in the assay with Enterococcus faecium, 2 mg/L (≈ 6.81 µM); in assay [2], 0.31 mg/L (≈ 1.06 µM); in assay [3], 32 mg/L (≈ 109 µM); against Enterococcus faecalis, 64 mg/L (≈ 218 µM). Besides, the MIC is 1 mg/L (≈ 3.41 µM) against Moraxella catarrhalis, 4 mg/L (≈ 13.6 µM) against Bacillus subtilis, 2 mg/L (≈ 6.81 µM) against Staphylococcus aureus and 2 mg/L (≈ 6.81 µM) with Haemophilus influenzae.
`Cc1ccc2cccc(OB(c3ccc(Cl)cc3)c3ccc(Cl)cc3)c2n1`: the MIC in assay [1] was 8 mg/L (≈ 20.4 µM); with Caulobacter vibrioides [4] it was 2 mg/L (≈ 5.1 µM); in the assay with Francisella tularensis, 6 mg/L (≈ 15.3 µM); with Enterococcus faecium, 16 mg/L (≈ 40.8 µM); in the assay on Enterococcus faecalis, 32 mg/L (≈ 81.6 µM); against Staphylococcus aureus, 16 mg/L (≈ 40.8 µM). For the same molecule, in the assay with Caulobacter vibrioides [5], the result was Active.
On to `C=CB(Oc1cccc2cccnc12)c1ccc(Cl)cc1`, for which the MIC was 1 mg/L (≈ 3.41 µM) in assay [1]; 4 mg/L (≈ 13.6 µM) against Enterococcus faecium; 0.62 mg/L (≈ 2.11 µM) in assay [2]; 32 mg/L (≈ 109 µM) in [3]; > 64 mg/L against Enterococcus faecalis; 1 mg/L (≈ 3.41 µM) in the assay on Moraxella catarrhalis. The MIC was determined as 4 mg/L (≈ 13.6 µM) in the assay on Bacillus subtilis, 2 mg/L (≈ 6.81 µM) against Staphylococcus aureus and 2 mg/L (≈ 6.81 µM) against Haemophilus influenzae.
As to `C=CB(Oc1cccc2cccnc12)c1cccc(Cl)c1`, the MIC in [1] was 1 mg/L (≈ 3.41 µM); with Enterococcus faecium it was 4 mg/L (≈ 13.6 µM); in assay [2] it was 0.62 mg/L (≈ 2.11 µM); in the assay on Bacillus anthracis it was 8 mg/L (≈ 27.3 µM); in [3], 16 mg/L (≈ 54.5 µM); against Enterococcus faecalis, 64 mg/L (≈ 218 µM). Besides, the MIC was found to be 4 mg/L (≈ 13.6 µM) in the assay with Moraxella catarrhalis, 4 mg/L (≈ 13.6 µM) with Bacillus subtilis, 2 mg/L (≈ 6.81 µM) against Staphylococcus aureus and 4 mg/L (≈ 13.6 µM) in the assay on Haemophilus influenzae. The inhibition in [6] turned out to be 50%.
As for `Clc1ccc(B(Oc2cccc3cccnc23)c2ccc(Cl)cc2)cc1`, the MIC was 2 mg/L (≈ 5.29 µM) in assay [1]; 4 mg/L (≈ 10.6 µM) in the assay on Caulobacter vibrioides [4]; 0.03 mg/L (≈ 0.0794 µM) with Francisella tularensis; 4 mg/L (≈ 10.6 µM) against Enterococcus faecium; 0.31 mg/L (≈ 0.82 µM) in assay [2]; 6.25 mg/L (≈ 16.5 µM) with Bacillus anthracis. For the same molecule, the MIC turned out to be 64 mg/L (≈ 169 µM) in [3]; 4 mg/L (≈ 10.6 µM) in the assay with Enterococcus faecalis; 2 mg/L (≈ 5.29 µM) in the assay on Moraxella catarrhalis; 2 mg/L (≈ 5.29 µM) with Bacillus subtilis; 2 mg/L (≈ 5.29 µM) against Staphylococcus aureus; 8 mg/L (≈ 21.2 µM) in the assay with Haemophilus influenzae. The outcome with Caulobacter vibrioides [5] was Active.
On to `C=CB(Oc1cccc2cccnc12)c1ccccc1`, for which the MIC in [1] was 1 mg/L (≈ 3.86 µM); against Enterococcus faecium, 4 mg/L (≈ 15.4 µM); in [3] it was 32 mg/L (≈ 123 µM); in the assay with Enterococcus faecalis it was > 64 mg/L; with Moraxella catarrhalis, 2 mg/L (≈ 7.72 µM); in the assay with Staphylococcus aureus, 2 mg/L (≈ 7.72 µM). For the same molecule, in the assay with Haemophilus influenzae, the MIC stood at 16 mg/L (≈ 61.7 µM).
Regarding `C=CB(Oc1cccc2cccnc12)c1ccc(F)c(Cl)c1`, the MIC in assay [1] is 1 mg/L (≈ 3.21 µM); against Enterococcus faecium, 2 mg/L (≈ 6.42 µM); in assay [2], 0.62 mg/L (≈ 1.99 µM); in [3] it was 32 mg/L (≈ 103 µM); against Enterococcus faecalis, 32 mg/L (≈ 103 µM); against Moraxella catarrhalis, 2 mg/L (≈ 6.42 µM). Also, the MIC against Bacillus subtilis was 4 mg/L (≈ 12.8 µM); in the assay with Staphylococcus aureus, 2 mg/L (≈ 6.42 µM); with Haemophilus influenzae it was 4 mg/L (≈ 12.8 µM).
Regarding `Fc1ccc(B(Oc2cccc3cccnc23)c2ccc(F)cc2)cc1`, the MIC was determined as 2 mg/L (≈ 5.79 µM) in assay [1]; 12.5 mg/L (≈ 36.2 µM) in the assay with Caulobacter vibrioides [4]; 32 mg/L (≈ 92.7 µM) in the assay on Enterococcus faecium; 0.62 mg/L (≈ 1.8 µM) in assay [2]; 32 mg/L (≈ 92.7 µM) against Enterococcus faecalis; 2 mg/L (≈ 5.79 µM) in the assay with Moraxella catarrhalis. Further, the MIC with Staphylococcus aureus and with Haemophilus influenzae was 4 mg/L (≈ 11.6 µM) throughout.
For `C=CB(Oc1cccc2cccnc12)c1cccc(F)c1`, the MIC came out at 1 mg/L (≈ 3.61 µM) in assay [1]; 16 mg/L (≈ 57.7 µM) against Francisella tularensis; 2 mg/L (≈ 7.22 µM) with Enterococcus faecium; 0.31 mg/L (≈ 1.12 µM) in [2]; 8 mg/L (≈ 28.9 µM) against Bacillus anthracis; 32 mg/L (≈ 115 µM) in assay [3]. The MIC was > 64 mg/L against Enterococcus faecalis; 1 mg/L (≈ 3.61 µM) with Moraxella catarrhalis; 2 mg/L (≈ 7.22 µM) against Bacillus subtilis; 2 mg/L (≈ 7.22 µM) in the assay on Staphylococcus aureus; 2 mg/L (≈ 7.22 µM) in the assay with Haemophilus influenzae.
